ChEMBL document CHEMBL4396973, “Design and development of a series of borocycles as selective, covalent kallikrein 5 inhibitors” (Bioorg Med Chem Lett, 2019)
pIC50: −log10 of the molar value.

Columns and labels:
[1] = molecular target: T1, Neutrophil elastase (Homo sapiens, UniProt P08246); test: Inhibition of human neutrophil elastase using MeOSuc-AAPV-AMC as substrate incubated for 40 mins by FLINT assay
T1 sequence (P08246 whole entry): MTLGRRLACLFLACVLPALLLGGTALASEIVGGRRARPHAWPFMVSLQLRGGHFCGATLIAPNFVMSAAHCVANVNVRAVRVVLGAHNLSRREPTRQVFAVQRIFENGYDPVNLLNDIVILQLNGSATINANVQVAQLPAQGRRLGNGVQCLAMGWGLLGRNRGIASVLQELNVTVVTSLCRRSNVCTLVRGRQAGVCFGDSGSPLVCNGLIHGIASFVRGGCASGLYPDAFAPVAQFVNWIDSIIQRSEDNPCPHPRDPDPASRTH

[2] = molecular target: Kallikrein-5 (Homo sapiens) (UniProt Q9Y337); test: Covalent reversible inhibition of human recombinant 6His-Q-FLAG-tagged KLK5 expressed in baculovirus infected Sf9 insect cells assessed as dissociation half life
Method in brief: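 Jump-dilution experiment used to follow dissociation from KLK5. The apparent off-rate constant (K-off, per min) and dissociation half-life (T1/2) were derived from it.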

[3] = molecular target: T2, Suppressor of tumorigenicity 14 protein (Homo sapiens, UniProt Q9Y5Y6); test: Inhibition of recombinant human N-terminal Met and 6-His-tagged matriptase (G596 to V855 residues) expressed in Escherichia coli using Boc-QAR-AMC as substrate incubated for 40 mins by FLINT assay
T2 sequence (Q9Y5Y6 whole entry): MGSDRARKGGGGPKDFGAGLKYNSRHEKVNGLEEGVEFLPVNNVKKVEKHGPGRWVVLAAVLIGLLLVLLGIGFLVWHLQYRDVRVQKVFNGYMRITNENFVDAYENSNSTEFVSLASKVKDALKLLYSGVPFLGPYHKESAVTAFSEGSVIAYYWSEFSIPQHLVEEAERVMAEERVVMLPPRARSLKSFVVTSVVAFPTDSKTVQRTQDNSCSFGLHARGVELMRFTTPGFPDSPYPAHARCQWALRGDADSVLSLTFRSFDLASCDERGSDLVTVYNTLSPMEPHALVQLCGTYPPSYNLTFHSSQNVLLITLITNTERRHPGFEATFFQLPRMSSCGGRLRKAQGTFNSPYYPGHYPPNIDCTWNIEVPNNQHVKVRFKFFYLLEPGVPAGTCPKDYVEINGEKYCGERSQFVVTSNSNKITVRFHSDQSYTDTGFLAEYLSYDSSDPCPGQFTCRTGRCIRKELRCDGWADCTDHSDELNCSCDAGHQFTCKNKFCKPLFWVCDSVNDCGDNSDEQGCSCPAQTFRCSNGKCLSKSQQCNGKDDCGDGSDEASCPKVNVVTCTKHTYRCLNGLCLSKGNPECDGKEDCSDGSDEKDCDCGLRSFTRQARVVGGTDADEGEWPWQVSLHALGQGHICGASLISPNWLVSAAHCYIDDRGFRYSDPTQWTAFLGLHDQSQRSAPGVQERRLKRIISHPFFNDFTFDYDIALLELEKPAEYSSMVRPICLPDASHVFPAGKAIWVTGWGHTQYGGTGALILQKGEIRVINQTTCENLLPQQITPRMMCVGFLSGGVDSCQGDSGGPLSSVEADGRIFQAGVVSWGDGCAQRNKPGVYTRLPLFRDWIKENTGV

[4] = molecular target: Plasma kallikrein (Homo sapiens, UniProt P03952); test: Inhibition of human C-terminal 6-His-tagged KLKB1 (G20-A638 residues) expressed in mouse NS0 cells using PFR-AMC as substrate incubated for 40 mins by FLINT assay
Plasma kallikrein, sequence (P03952 20-390 limits assumed): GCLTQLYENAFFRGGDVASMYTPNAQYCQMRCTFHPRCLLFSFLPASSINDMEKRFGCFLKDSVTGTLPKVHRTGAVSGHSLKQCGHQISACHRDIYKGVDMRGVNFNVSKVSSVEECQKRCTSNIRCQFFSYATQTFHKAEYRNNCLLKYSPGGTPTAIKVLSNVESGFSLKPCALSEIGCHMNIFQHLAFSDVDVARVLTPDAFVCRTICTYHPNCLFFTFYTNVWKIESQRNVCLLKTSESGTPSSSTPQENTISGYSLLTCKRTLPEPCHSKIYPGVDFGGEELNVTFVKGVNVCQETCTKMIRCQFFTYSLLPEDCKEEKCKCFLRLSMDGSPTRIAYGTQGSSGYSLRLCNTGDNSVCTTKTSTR
Plasma kallikrein, sequence (P03952 391-638 limits assumed): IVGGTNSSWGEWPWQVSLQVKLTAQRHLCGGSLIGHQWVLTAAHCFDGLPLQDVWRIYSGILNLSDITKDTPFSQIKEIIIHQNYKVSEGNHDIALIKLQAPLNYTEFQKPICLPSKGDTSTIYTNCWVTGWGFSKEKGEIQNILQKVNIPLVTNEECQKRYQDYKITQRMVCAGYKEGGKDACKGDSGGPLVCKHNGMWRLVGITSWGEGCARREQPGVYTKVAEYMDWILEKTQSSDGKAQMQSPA

[5] = Genotoxicity in Salmonella typhimurium TA98 in absence of rat S9 fraction by mini-Ames test; format: toxicity; conditions: salmonella enterica subsp. enterica serovar typhimurium
[6] = molecular target: Kallikrein-1 (Homo sapiens, UniProt P06870); test: Inhibition of human recombinant N-terminal His-tagged and enterokinase cleavage site-fused KLK1 (19 to 262 residues) expressed in baculovirus infected Sf9 insect cells using R110 labelled GSK3162232A as substrate measured at 30 secs interval for 5 mins by FLINT assay
Kallikrein-1, sequence (P06870 whole entry, the tested form may be a part): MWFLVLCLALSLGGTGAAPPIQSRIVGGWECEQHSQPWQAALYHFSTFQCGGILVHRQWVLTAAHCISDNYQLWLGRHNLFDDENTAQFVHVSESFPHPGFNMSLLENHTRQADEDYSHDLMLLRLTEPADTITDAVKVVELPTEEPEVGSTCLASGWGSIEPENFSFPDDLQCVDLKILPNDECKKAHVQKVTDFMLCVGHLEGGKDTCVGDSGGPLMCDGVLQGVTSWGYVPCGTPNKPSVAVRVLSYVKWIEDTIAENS

[7] = Solubility of the compound in Britton-Robinson buffer at pH 4 measured after 24 hrs; format: physicochemical
Method in brief: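 Solubility was measured in Britton-Robinson buffers spanning pH 2 to pH 8. Readings were taken after 12 h and 24 h and reported in mg/mL.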

[8] = molecular target: T3, Kallikrein-5 (Homo sapiens, UniProt Q9Y337); test: Inhibition of human recombinant 6His-Q-FLAG-tagged KLK5 expressed in baculovirus infected Sf9 insect cells using (Tos-Gly-Pro-Arg)2[R110].2TFA as substrate measured at 30 secs interval for 5 mins using 1 x 10'10M enzyme by FLINT assay
T3 sequence (Q9Y337 whole entry): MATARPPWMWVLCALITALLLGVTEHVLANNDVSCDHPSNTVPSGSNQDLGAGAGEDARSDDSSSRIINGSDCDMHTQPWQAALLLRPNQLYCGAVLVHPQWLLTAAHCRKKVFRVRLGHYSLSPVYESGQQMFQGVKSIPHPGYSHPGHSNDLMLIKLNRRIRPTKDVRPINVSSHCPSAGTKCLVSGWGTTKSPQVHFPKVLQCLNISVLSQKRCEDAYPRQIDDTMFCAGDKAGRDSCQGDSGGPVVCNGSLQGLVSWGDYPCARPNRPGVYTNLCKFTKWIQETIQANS

[9] = Genotoxicity in Salmonella typhimurium TA100 in absence of rat S9 fraction by mini-Ames test; format: toxicity; conditions: salmonella enterica subsp. enterica serovar typhimurium

pIC50 [1]: < 4.00
T1/2 [2]: 1.17 h
pIC50 [3]: 5.90
pIC50 [4]: 7.70
pIC50 [6]: 6.60
solubility at 24 h [7]: > 9000 µg/mL
pIC50 [8]: > 9.50
Structure (SMILES): Cl.N=C(N)c1ccc([C@H]2Cc3ccc(C(F)(F)F)cc3B(O)O2)cc1OCc1cccnc1
Activity [5]: Non-Toxic
Activity [9]: Non-Toxic
